Experimental data: ChEMBL document CHEMBL1157086, “Sesquiterpenoid aminoquinones from the marine sponge Dysidea sp” (J Nat Prod, 2010)
Calls of active or inactive are those of the source. No cut-off for these calls is given here.

Legend:
Staphylococcus aureus = assay: Antibacterial activity against Staphylococcus aureus at 100 ug/ml; assay type: functional, organism-based
Candida albicans = assay: Antifungal activity against Candida albicans at 100 ug/ml; assay type: functional, organism-based
Escherichia coli = assay: Antibacterial activity against Escherichia coli at 100 ug/ml; assay type: functional, organism-based
Ehrlich = assay: Cytotoxicity activity against mouse EAC at 100 ug/ml; assay type: functional, cell-based
[1] = system: Radical scavenging activity; assay: Antioxidant activity assessed as DPPH radical scavenging activity after 30 mins; assay type: functional
Outline: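 In EtOH, test concentrations 5, 10, 20, 50, 100 µM mixed with DPPH (0.1 mM final). A517 read after 30 min. Percent inhibition calculated against DPPH-only control, corrected for the compound's own absorbance at 517 nm. IC50 taken from the plotted inhibition curve as the concentration scavenging 50% of DPPH. Trolox served as positive control.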

C=C1CCC[C@H]2[C@](C)(CC3=CC(=O)C=C(N)C3=O)[C@@H](C)CC[C@@]12C
Activity (Staphylococcus aureus): inactive | Activity (Candida albicans): inactive | Activity (Escherichia coli): inactive | Activity (Ehrlich): inactive

C=C1CCC[C@H]2[C@](C)(CC3=CC(=O)C(NC)=CC3=O)[C@@H](C)CC[C@@]12C
Activity (Staphylococcus aureus): inactive | Activity (Candida albicans): inactive | Activity (Escherichia coli): inactive | Activity (Ehrlich): inactive

C=C1CCC[C@H]2[C@](C)(CC3=CC(=O)C=C(NC)C3=O)[C@@H](C)CC[C@@]12C
Activity (Staphylococcus aureus): inactive | Activity (Candida albicans): inactive | Activity (Escherichia coli): inactive | Activity (Ehrlich): inactive

Cc1c(C)c2c(c(C)c1O)CCC(C)(C(=O)O)O2 (centres undefined) [TROLOX]
IC50 [1]: 16 µM

C=C1CCC[C@H]2[C@](C)(Cc3cc(O)ccc3O)[C@@H](C)CC[C@@]12C [ARENAROL]
IC50 [1]: 19 µM

C=C1CCC[C@H]2[C@](C)(CC3=CC(=O)C(N)=CC3=O)[C@@H](C)CC[C@@]12C
Activity (Staphylococcus aureus): inactive | Activity (Candida albicans): inactive | Activity (Escherichia coli): inactive | Activity (Ehrlich): inactive

C=C1CCC[C@H]2[C@](C)(CC3=CC(=O)C=C(Nc4ccc(O)c(C[C@]5(C)[C@@H](C)CC[C@@]6(C)C(=C)CCC[C@@H]56)c4)C3=O)[C@@H](C)CC[C@@]12C [POPOLOHUANONE A]
IC50 [1]: 35 µM

C=C1CCC[C@H]2[C@](C)(CC3=CC(=O)C(Nc4ccc(O)c(C[C@]5(C)[C@@H](C)CC[C@@]6(C)C(=C)CCC[C@@H]56)c4)=CC3=O)[C@@H](C)CC[C@@]12C [POPOLOHUANONE F]
IC50 [1]: 35 µM | Activity (Staphylococcus aureus): inactive | Activity (Candida albicans): inactive | Activity (Escherichia coli): inactive | Activity (Ehrlich): inactive
